Most compounds without a hit are left out; they make up all but 5.9% or so of the library.
PTK2B oligo ant: antagonists of Pyk2 self-association, primary screen, Q293 cells, FERM NanoBiT luminescence, HTS | 0.83% of 99,000 active | Protein-tyrosine kinase 2-beta (Homo sapiens), Q14289 | z-score (the deposit names both 25 µM and 10 µM) | active compounds read low;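 active = Z-score of -3 or lower, scaled per plate to the spread of control and sample wells; inactive = z-score above -3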;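 note: negative z-score means lost luminescence so less FERM oligomerization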
Target sequence (Q14289 whole entry, looked up): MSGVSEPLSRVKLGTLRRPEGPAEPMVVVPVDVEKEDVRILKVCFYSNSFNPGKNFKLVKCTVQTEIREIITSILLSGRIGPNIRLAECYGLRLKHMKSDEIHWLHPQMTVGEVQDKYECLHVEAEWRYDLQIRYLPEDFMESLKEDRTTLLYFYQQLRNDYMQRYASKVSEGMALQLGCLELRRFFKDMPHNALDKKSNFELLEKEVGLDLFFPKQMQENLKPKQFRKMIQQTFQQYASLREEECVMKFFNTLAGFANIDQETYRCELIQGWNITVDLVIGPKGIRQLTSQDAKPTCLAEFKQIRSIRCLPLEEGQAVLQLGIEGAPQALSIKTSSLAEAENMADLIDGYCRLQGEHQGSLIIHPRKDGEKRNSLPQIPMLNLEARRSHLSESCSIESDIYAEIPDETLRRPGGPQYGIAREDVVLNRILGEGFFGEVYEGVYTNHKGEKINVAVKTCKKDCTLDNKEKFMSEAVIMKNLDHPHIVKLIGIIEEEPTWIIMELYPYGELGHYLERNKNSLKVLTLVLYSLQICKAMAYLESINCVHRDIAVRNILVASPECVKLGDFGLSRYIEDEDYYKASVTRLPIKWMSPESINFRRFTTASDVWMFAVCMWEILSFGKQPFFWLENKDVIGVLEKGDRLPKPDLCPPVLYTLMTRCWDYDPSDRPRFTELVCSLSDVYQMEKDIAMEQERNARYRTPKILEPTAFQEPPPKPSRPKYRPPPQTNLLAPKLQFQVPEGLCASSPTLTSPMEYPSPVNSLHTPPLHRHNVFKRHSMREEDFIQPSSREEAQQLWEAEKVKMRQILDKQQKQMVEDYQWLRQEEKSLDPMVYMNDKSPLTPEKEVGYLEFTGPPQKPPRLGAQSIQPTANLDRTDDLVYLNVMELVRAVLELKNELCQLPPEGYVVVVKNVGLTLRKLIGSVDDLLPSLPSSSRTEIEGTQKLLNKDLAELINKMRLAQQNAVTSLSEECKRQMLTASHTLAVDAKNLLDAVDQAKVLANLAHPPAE
Fibroblast inh: antiproliferative effect on LL 47 fibroblasts – human, LL 47 cells, CellTiter-Glo luminescence, primary screen; LL 47 human lung fibroblast viability, ATP luminescence; active compounds read low; AID 719, 2007; viability, % at 10 µM; 1.1% of 85,000 active;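 active = viability at or below 50% in the single dose screen; inactive = viability above 50%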;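 note: compound exposure lasted 72 h before the ATP readout; 100% = median luminescence of untreated cell-only wells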
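Material: human lung fibroblast line LL 47, low passage; Evaluation: viability percentage against median untreated-cell control; Buffer or medium: 15% FBS in IMEM; Incubation: 72 h compound exposure at 37 °C after overnight plating; Dosing: 0.1% DMSO in all compound wells; Measured by: CellTiter-Glo luminescence.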
HUVEC inhibit: inhibitors of HUVEC proliferation, primary screen, cell-based, 384-well; CellTiter-Glo luminescence, 72 h; active compounds read low; viability, % at 10 µM (by protocol); 1.1% of 86,000 active; AID 648, 2007;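 active = viability at or below 30%; inactive = viability above 30%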;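 note: 100% = median luminescence of DMSO-only cell control wells on each plate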
Jurkat tox 60K: cytotoxicity toward Jurkat T cells, primary screen, cytotoxicity control, cell-based, Jurkat E6.1, 60K MLSMR library | Jurkat E6.1 viability, ATP luminescence, 48 h | inhibition, % at 4 µM | 1.2% of 56,000 active;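 active = inhibition above the mean inhibition of all tested compounds plus 3 SD, cut at about 28% in these data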
MT1-MMP txn act: MT1-MMP promoter reporter activation – cell-based, luciferase luminescence, primary screen | HT1080 MT1-MMP promoter luciferase reporter, overnight; active compounds read high | activation factor at 10 µM | 0.16% of 86,000 active | AID 750, 2007;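 active = activation factor of at least 2 for MT1-MMP transcription at 10 µM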
H69AR growth 86K: proliferation blockers of H69AR lung cancer cells, primary screen, cell-based, human, 86K library | H69AR lung tumor viability, ATP luminescence, 72 h; active compounds read low | viability, % at 10 µM | 6% of 85,000 active | AID 598, 2007;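 active = viability at or below 40%; inactive = viability above 40%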;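 note: multidrug resistant small cell line overexpressing MRP-1 efflux transporter; 100% = mean luminescence of untreated control wells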
* hit, by the source's call; . = not tested or not shown.

SMILES | PTK2B oligo ant | Fibroblast inh | HUVEC inhibit | Jurkat tox 60K | MT1-MMP txn act | H69AR growth 86K
C=CCSC(=C(C#N)C#N)c1cc2c([nH]1)CCCC2 | 0.34 | 7.4* | 17* | . | . | 1.3*
COC(=O)c1ccc(C(NC(=O)OCc2ccccc2)/C(=C/[C@@H](C)C(=O)NCc2ccncc2)c2cccnc2)cc1 (some centres undefined) | . | . | . | . | 1.5 | .
CN1/C(=C/C(=O)c2nc(S(C)(=O)=O)ncc2Cl)C(C)(C)c2ccccc21 | -3.8* | 19* | 24 | 102* | . | 0.6*
O=C(c1cc(-c2ccccc2)nc2ccccc12)N1CCN(c2ccccn2)CC1 | -0.63 | 95 | 86 | -4 | 1.2 | 58
COc1ccccc1N=c1oc2c(OC)cccc2cc1C(=O)NCc1ccco1 | -0.39 | 86 | 61 | -2 | 1.3 | 15*
Cc1sc(-c2ccncc2)nc1OC(=O)c1ccccc1 | 0.33 | 98 | 94 | . | 1.1 | 96
CC1CCCCN1S(=O)(=O)c1ccc(S(=O)(=O)NCCc2ccncc2)cc1 (centres undefined) | 0.27 | 99 | 104 | . | 1.3 | 50
Cc1[nH]n(-c2ccc([N+](=O)[O-])cc2)c(=O)c1N=Nc1nc2ccccc2s1 | . | . | 41 | . | 1.6 | 35*
COc1ccc(/C=C/C(=O)c2ccc(NC(=O)c3cccs3)cc2)cc1OC | -0.74 | . | . | . | . | .
COc1ccccc1NC(=O)c1cc2ccccc2o/c1=N\O | -0.11 | 97 | 67 | 12 | 1.6 | 53
Cc1ccccc1-n1ncc2c([N+](=O)[O-])cc([N+](=O)[O-])cc21 | -0.18 | 65 | 6.3* | . | 1 | 25*
N#Cc1nc(-c2cccs2)oc1NCc1ccc2c(c1)OCO2 | -0.43 | 95 | 98 | . | 1.2 | 81
COc1ccc(NS(=O)(=O)c2ccc3c(c2)n(C)c(=O)n3C)cc1 | 0.51 | . | . | . | . | .
N#CC1=C(N)NC(SCc2ccc(Cl)cc2)=C(C#N)C12CCCCC2 | -0.86 | 85 | 45 | . | 0.8 | 13*
CCOc1ccc2nc(NC(=O)c3ccoc3C)sc2c1 | -1.1 | 35* | 42 | 42* | . | 20*
Cc1ccccc1NC(=O)N(CCc1nc2ccccc2[nH]1)Cc1ccccc1 | 0.07 | 99 | 68 | . | 1.3 | 16*
COc1ccc(C)cc1NC(=O)C(NCC1CCCO1)c1ccccc1 (centres undefined) | 0.48 | . | . | . | . | .
O=C(Nc1nnc(-c2ccccc2Cl)o1)c1ccco1 | 0.02 | 98 | 87 | -1 | 1.2 | 79
CCCn1c(C)nc2c(c1=O)c1nc3ccccc3nc1n2CCc1ccccc1 | . | 103 | 109 | 6 | 1 | 80
CCOC(=O)C1=C(C)N(CCCC(=O)O)C(=O)NC1c1ccc2c(c1)OCO2 (centres undefined) | . | . | . | . | 1.1 | .
CC1Cc2ccccc2N1C(=O)CSc1nnc2c(n1)[nH]c1ccc(F)cc12 (centres undefined) | -0.7 | 100 | 53 | . | 1.1 | 38*
Cc1[nH]c2ccccc2c1SCCNC(=O)c1ccc(Br)o1 | -1.2 | 106 | 77 | . | 1.2 | 97
CN1CCN(C(c2cccnc2)c2ccc3cccnc3c2O)CC1 (centres undefined) | 0.61 | 86 | 87 | 2 | 1.1 | 16*
CSCCC(NC(=O)c1ccccc1)C(=O)NCc1ccco1 (centres undefined) | 1.5 | 99 | 106 | -2 | 1 | 98
CCn1cc(C(=O)NC(=S)Nc2cccc(O)c2)cn1 | -0.22 | . | . | . | . | .
CCn1ncc(C2=NOC(C(=O)NCc3ccc(Cl)cc3)C2)c1C (centres undefined) | 1.6 | 67 | 56 | 92* | 0.5 | 37*
COc1ccc(CC(NC(C)=O)C(=O)NC2CCN(S(=O)(=O)c3ccccc3)CC2)cc1OC (centres undefined) | 0.3 | 103 | 89 | -4 | 1.2 | 99
Cc1cccc(-n2ncc3c(NCc4ccco4)ncnc32)c1 | 0.19 | 89 | 73 | . | 1.9 | 26*
Nc1cc(CN2C(=O)c3ccccc3C2=O)cc(Cl)c1O | -0.8 | 101 | 95 | 2 | 1.1 | 34*
O=C(CSC1=NCCN1)NC12CC3CC(CC(C3)C1)C2 | 0.89 | 96 | 89 | -5 | 1.3 | 16*
